ChEMBL document CHEMBL4002589, “Tri- and Tetrasubstituted Pyridinylimidazoles as Covalent Inhibitors of c-Jun N-Terminal Kinase 3” (J Med Chem, 2017)
pIC50: −log10 of the molar value. The source made the active and inactive calls.

Columns and labels:
[1] = target: Mitogen-activated protein kinase kinase kinase 20 (Homo sapiens) (UniProt Q9NYL2); assay: Inhibition of ZAK (unknown origin) assessed as residual activity at 1 uM relative to control
Procedure, shortened: (§1)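 Each inhibitor is tested at a single concentration, 1 µM or 0.5 µM depending on the compound. Results are reported as residual kinase activity.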

[2] = target: Casein kinase I isoform gamma-2 (Homo sapiens) (UniProt P78368); assay: Inhibition of CK1 gamma2 (unknown origin) assessed as residual activity at 1 uM relative to control; procedure, shortened: as §1
[3] = target: T1, Serine/threonine-protein kinase D3 (Homo sapiens) (UniProt O94806); assay: Inhibition of human PKC-nu (3 to 890 residues) expressed in Sf9 cells assessed as residual activity at 1 uM relative to control; procedure, shortened: as §1
T1 sequence (whole entry): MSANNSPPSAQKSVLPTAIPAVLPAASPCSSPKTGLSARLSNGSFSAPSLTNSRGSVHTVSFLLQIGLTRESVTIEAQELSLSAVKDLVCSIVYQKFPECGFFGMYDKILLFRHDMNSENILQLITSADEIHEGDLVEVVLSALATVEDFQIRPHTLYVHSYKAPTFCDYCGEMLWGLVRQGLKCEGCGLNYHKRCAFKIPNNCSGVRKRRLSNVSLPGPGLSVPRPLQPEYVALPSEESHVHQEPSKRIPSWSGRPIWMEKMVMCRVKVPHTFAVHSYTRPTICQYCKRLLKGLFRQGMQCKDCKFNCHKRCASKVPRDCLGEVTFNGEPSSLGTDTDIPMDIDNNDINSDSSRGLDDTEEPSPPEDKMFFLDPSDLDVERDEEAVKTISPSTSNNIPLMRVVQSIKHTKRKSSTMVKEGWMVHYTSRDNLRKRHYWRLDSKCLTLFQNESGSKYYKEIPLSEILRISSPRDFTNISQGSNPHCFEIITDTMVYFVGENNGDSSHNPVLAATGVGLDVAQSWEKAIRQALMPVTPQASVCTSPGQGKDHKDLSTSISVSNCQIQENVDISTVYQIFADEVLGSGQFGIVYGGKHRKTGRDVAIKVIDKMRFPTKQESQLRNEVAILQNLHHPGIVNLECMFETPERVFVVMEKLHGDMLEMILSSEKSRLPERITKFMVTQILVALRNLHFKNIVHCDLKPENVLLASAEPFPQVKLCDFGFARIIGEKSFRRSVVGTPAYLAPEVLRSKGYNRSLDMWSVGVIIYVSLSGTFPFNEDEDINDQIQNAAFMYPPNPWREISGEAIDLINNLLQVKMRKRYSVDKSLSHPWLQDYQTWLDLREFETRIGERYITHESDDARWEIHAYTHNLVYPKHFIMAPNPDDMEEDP

[4] = target: Casein kinase I isoform delta (Homo sapiens) (UniProt P48730); assay: Inhibition of CK1 delta (unknown origin) assessed as residual activity at 1 uM relative to control; procedure, shortened: as §1
[5] = target: Serine/threonine-protein kinase 16 (Homo sapiens) (UniProt O75716); assay: Inhibition of full length human GST-tagged TSF1 expressed in Sf9 cells assessed as residual activity at 1 uM relative to control; procedure, shortened: as §1
[6] = tested on: Mitogen-activated protein kinase 10 (Homo sapiens), P53779 [C154A]; assay: Covalent binding affinity to JNK3 C154A mutant (unknown origin) at 5 molar excess after 1 hr by LC-muESI-QTOF mass spectrometry
Procedure, shortened: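 Intact-protein mass spectrometry with a JNK3 mutant carrying Cys-154→Ala. Inhibitor is incubated with the protein. Unbound and reversibly bound ligand are removed by chromatography and by a high declustering potential before ionization. The protein is then analysed by LC-µESI-QTOF to look for a mass shift from a covalent adduct.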

[7] = target: Mitogen-activated protein kinase 10 (Homo sapiens, UniProt P53779); assay: Inhibition of recombinant 6x-His-tagged JNK3 (39 to 402 residues) (unknown origin) expressed in Escherichia coli BL21(DE3) assessed as reduction in ATF2 phosphorylation measured after 50 mins by ELISA
[8] = target: Dual specificity protein kinase CLK4 (Homo sapiens) (UniProt Q9HAZ1); assay: Inhibition of CLK4 (unknown origin) assessed as residual activity at 1 uM relative to control; procedure, shortened: as §1
[9] = target: Casein kinase I isoform gamma-3 (Homo sapiens) (UniProt Q9Y6M4); assay: Inhibition of CK1 gamma3 (unknown origin) assessed as residual activity at 1 uM relative to control; procedure, shortened: as §1
[10] = target: T2, Serine/threonine-protein kinase Sgk1 (Homo sapiens) (UniProt O00141); assay: Inhibition of full length human GST-tagged SGK1 expressed in Sf9 cells assessed as residual activity at 1 uM relative to control; procedure, shortened: as §1
T2 sequence (whole entry): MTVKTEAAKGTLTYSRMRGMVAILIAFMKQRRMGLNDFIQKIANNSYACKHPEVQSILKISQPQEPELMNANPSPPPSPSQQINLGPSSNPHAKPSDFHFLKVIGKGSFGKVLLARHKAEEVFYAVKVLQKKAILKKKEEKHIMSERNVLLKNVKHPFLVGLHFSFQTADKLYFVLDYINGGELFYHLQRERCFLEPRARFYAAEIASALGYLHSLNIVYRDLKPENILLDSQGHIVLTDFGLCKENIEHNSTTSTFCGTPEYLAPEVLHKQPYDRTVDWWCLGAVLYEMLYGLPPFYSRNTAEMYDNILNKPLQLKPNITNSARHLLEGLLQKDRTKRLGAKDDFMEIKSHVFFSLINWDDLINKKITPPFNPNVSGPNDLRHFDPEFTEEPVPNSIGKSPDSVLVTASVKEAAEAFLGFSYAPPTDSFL

[11] = target: T3, Dual specificity mitogen-activated protein kinase kinase 7 (Homo sapiens) (UniProt O14733); assay: Inhibition of full length human GST-HIS tagged MKK7 expressed in Sf9 cells assessed as residual activity at 1 uM relative to control; procedure, shortened: as §1
T3 sequence (whole entry): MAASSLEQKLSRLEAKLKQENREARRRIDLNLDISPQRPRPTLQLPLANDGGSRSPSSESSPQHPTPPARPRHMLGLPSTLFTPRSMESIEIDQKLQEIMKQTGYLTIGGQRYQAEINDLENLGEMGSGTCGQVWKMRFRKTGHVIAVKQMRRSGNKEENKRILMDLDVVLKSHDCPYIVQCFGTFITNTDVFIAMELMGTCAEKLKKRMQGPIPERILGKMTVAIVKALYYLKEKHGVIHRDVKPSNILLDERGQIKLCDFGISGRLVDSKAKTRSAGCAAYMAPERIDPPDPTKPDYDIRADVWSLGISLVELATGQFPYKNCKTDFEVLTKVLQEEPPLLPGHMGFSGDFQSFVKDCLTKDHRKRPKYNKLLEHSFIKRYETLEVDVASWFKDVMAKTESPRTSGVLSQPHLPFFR

[12] = target: Mitogen-activated protein kinase 14 (Homo sapiens, UniProt Q16539); assay: Inhibition of GST-His tagged human p38alpha expressed in Escherichia coli assessed as reduction in ATF2 phosphorylation measured after 60 mins by ELISA
Procedure, shortened: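 ELISA kinase assays run in parallel for JNK3 and p38α, with 60 min incubation. IC50 values are the mean of three experiments.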

[13] = target: Mitogen-activated protein kinase kinase kinase 11 (Homo sapiens) (UniProt Q16584); assay: Inhibition of MAP3K11 (unknown origin) assessed as residual activity at 1 uM relative to control; procedure, shortened: as §1
Mitogen-activated protein kinase kinase kinase 11 (Homo sapiens), sequence (Q16584 whole entry, looked up): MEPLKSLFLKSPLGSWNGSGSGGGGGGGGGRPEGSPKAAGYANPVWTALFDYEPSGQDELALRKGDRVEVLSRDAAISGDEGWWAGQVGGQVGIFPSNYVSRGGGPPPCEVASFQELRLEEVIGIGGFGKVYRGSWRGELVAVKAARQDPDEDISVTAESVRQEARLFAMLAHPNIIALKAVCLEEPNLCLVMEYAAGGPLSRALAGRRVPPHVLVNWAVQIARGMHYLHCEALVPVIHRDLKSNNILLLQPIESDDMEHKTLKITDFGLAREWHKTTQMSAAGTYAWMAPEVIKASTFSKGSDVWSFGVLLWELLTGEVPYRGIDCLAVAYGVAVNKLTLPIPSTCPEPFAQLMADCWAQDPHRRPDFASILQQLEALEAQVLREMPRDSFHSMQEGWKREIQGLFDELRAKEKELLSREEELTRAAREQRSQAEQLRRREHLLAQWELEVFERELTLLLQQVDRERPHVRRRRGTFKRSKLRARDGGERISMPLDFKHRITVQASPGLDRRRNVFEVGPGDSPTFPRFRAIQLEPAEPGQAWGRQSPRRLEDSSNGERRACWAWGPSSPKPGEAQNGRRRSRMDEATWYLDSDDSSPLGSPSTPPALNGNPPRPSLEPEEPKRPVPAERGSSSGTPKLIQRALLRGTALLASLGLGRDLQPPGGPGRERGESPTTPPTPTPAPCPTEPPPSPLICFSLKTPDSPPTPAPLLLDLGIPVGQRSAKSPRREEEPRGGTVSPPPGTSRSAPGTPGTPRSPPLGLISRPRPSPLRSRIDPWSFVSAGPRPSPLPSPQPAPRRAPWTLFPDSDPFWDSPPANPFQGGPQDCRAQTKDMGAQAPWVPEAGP

Serine/threonine-protein kinase 16 (Homo sapiens), sequence (O75716 whole entry): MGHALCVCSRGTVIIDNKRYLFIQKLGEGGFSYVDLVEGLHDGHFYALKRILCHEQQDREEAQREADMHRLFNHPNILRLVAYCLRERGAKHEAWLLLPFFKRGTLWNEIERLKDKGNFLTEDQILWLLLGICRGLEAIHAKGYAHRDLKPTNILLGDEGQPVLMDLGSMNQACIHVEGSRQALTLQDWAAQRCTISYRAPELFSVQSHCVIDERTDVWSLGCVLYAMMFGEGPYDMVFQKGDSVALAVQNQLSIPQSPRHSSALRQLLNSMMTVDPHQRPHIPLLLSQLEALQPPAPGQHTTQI
Dual specificity protein kinase CLK4 (Homo sapiens), sequence (Q9HAZ1 whole entry, looked up, canonical isoform): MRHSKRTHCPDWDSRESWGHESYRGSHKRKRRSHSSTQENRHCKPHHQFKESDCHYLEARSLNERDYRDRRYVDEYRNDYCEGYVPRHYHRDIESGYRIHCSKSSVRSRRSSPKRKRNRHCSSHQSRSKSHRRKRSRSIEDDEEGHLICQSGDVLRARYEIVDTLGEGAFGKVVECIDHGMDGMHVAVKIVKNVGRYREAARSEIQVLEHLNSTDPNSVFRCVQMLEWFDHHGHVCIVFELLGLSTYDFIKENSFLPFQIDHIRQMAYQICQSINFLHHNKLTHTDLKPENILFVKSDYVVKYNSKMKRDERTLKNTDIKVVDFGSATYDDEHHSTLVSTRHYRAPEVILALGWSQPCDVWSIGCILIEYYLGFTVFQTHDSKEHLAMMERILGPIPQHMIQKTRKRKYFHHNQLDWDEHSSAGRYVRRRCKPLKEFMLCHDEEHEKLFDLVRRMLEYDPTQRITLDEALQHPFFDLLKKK
Mitogen-activated protein kinase kinase kinase 20 (Homo sapiens), sequence (Q9NYL2 2-800 limits assumed): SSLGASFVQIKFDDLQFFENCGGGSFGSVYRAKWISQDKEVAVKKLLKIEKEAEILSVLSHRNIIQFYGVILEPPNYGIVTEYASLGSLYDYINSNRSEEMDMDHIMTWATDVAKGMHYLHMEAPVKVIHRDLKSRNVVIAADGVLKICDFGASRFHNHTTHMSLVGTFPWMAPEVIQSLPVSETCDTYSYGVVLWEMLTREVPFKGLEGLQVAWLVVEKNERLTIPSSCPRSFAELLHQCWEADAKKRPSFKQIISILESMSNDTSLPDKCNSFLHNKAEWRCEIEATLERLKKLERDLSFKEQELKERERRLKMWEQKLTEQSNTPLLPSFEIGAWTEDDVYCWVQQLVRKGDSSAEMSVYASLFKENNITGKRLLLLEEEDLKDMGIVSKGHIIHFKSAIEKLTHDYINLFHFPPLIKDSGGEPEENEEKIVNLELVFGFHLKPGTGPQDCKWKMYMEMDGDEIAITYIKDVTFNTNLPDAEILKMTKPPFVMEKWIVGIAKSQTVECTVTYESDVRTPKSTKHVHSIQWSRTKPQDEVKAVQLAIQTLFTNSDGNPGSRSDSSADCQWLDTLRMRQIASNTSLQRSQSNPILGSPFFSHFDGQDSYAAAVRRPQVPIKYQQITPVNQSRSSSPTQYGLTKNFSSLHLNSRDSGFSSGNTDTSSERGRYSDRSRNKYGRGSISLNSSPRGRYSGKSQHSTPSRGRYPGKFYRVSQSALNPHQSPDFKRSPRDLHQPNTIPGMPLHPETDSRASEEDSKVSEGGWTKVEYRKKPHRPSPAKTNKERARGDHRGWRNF
Mitogen-activated protein kinase 14, sequence (Q16539 whole entry): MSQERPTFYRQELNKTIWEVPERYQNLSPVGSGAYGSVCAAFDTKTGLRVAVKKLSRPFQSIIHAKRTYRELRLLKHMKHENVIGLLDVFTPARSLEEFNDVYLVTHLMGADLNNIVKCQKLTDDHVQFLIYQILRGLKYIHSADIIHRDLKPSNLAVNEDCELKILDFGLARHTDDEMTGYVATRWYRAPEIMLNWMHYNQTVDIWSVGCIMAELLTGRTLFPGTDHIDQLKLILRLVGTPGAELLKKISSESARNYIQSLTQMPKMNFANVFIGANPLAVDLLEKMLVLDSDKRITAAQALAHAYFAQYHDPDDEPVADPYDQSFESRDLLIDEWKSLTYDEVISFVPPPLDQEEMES
Mitogen-activated protein kinase 10, sequence (P53779 whole entry, the tested form may be a part): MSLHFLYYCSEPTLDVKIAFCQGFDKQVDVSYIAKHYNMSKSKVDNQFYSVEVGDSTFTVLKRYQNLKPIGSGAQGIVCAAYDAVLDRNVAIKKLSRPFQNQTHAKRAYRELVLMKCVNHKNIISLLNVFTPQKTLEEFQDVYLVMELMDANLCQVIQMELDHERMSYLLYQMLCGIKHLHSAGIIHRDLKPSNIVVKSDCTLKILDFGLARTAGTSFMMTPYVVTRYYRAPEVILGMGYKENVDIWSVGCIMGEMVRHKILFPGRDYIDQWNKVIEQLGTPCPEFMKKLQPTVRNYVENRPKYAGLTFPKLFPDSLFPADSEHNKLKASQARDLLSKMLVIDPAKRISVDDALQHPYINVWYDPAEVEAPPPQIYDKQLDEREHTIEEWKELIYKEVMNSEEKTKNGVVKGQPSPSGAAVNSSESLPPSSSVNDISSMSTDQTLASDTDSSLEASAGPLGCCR
Casein kinase I isoform gamma-2 (Homo sapiens), sequence (P78368 whole entry, looked up, the tested form may be a part, canonical isoform): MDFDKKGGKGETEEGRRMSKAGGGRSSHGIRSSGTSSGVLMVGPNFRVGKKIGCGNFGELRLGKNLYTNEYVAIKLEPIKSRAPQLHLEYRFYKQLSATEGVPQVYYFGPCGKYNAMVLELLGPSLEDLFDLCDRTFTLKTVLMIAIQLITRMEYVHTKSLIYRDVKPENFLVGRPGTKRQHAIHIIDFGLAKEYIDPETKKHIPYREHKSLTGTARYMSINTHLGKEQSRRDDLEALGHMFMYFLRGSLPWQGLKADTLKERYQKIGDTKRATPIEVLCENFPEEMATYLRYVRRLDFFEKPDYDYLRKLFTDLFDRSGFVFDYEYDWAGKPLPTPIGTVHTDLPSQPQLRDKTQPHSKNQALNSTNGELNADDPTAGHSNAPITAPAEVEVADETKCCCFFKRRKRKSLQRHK
Casein kinase I isoform gamma-3 (Homo sapiens), sequence (Q9Y6M4 whole entry, looked up, canonical isoform): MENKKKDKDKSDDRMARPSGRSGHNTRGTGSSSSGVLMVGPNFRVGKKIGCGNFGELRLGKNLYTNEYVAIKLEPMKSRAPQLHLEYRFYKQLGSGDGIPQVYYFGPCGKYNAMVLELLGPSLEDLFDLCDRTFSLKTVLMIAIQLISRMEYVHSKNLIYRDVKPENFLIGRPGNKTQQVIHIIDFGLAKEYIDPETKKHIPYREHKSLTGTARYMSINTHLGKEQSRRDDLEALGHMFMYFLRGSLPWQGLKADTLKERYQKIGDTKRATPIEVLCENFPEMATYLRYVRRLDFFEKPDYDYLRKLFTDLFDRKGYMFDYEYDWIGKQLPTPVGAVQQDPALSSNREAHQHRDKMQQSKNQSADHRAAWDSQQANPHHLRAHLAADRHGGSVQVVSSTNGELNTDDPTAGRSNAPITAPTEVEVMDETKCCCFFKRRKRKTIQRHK
Mitogen-activated protein kinase 10 (Homo sapiens), P53779 [C154A], sequence (P53779 whole entry C154A): as the sequence (P53779 whole entry, the tested form may be a part) above, with C154A counted along it
Casein kinase I isoform delta (Homo sapiens), sequence (P48730 whole entry, looked up, canonical isoform): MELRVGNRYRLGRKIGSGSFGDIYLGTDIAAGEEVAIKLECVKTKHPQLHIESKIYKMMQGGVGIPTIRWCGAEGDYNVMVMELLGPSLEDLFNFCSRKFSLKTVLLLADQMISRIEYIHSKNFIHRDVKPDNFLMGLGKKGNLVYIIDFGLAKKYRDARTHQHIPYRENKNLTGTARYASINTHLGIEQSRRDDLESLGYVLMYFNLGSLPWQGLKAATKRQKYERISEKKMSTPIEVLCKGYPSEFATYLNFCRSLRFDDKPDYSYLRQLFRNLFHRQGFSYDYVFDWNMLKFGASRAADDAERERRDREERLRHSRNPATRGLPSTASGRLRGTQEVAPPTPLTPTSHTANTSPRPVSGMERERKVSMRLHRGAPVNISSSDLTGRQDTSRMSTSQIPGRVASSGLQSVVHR

C=CC(=O)Nc1cccc(C(=O)Nc2ccc(Nc3cc(-c4[nH]c(SC)nc4C)ccn3)cc2)c1
inactive: Activity [6]
5.71: pIC50 [12]
8.70: pIC50 [7]
10 to 29%: Activity [1] | Activity [2] | Activity [3] | Activity [4] | Activity [5] | Activity [8] | Activity [9] | Activity [10] | Activity [11] | Activity [13]
